Reference: ChEMBL document CHEMBL4033721, “Design, synthesis and evaluation of indole-2-carboxamides with pan anti-mycobacterial activity” (Bioorg Med Chem, 2017)
Converted amounts (≈) assume the structure as drawn.

Experiments:
[1] = test system: Mycobacterium avium-intracellulare; assay: Antimycobacterial activity against Mycobacterium avium-intracellulare isolate 1956 after 8 days by resazurin microtiter based colorimetric assay; type: functional; conditions: isolate 1956, 192 h
In short: (§1)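 Resazurin microtiter plate MIC, read by visual scan for growth, in Mueller Hinton II broth. Strains include clinical isolates of M. abscessus complex, M. chelonae, M. avium, M. intracellulare, M. xenopi, P. aeruginosa PAO-1 and S. aureus ATCC 25923.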

[2] = test system: Mycolicibacterium smegmatis; assay: Antimycobacterial activity against Mycobacterium smegmatis isolate MC2 155 after 8 days by resazurin microtiter based colorimetric assay; type: functional; conditions: str. MC2 155, 192 h
[3] = Cytotoxicity against human THP1 cells assessed as reduction in cell viability after 3 days by CellTiter-Glo based luminescence assay; conditions: THP-1 cells, read-out: TD50
In short: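 THP-1 cells in complete RPMI, made macrophage-like with 80 nM PMA overnight at 37°C, 5% CO2, then seeded and cultured 24 h. Cells got 10-point DMSO serial dilutions (top 50 µM, final DMSO 0.5%) for 3 days, with staurosporine as control. Viability read by CellTiter-Glo luminescence. IC50 (50% viability) came from a Levenberg–Marquardt curve fit.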

[4] = test system: Pseudomonas aeruginosa; assay: Antibacterial activity against Pseudomonas aeruginosa PAO1 after 8 days by resazurin microtiter based colorimetric assay; type: functional; conditions: PAO1, 192 h; in short: as §1
[5] = Selectivity index, ratio of TD50 for human THP1 cells to MIC for Mycobacterium chelonae ATCC 35752; type: toxicity; conditions: THP-1 cells, read-out: Selectivity Index
In short: (§2)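 Ratio of THP-1 cytotoxicity to resazurin-assay MIC. Cytotoxicity: THP-1 cells were differentiated with 80 nM PMA overnight, plated for 24 h, then given 10-point DMSO dilutions (top 50 μM, 0.5% final DMSO) for 3 days at 37°C, 5% CO₂. ATP luminescence was read, with a staurosporine control. IC₅₀ = concentration giving 50% viability, from a Levenberg–Marquardt curve fit.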

[6] = test system: Mycobacteroides abscessus; assay: Antimycobacterial activity against Mycobacterium abscessus isolate DCI 21 after 8 days by resazurin microtiter based colorimetric assay; type: functional; conditions: isolate DCI 21, 192 h; in short: as §1
[7] = test system: Staphylococcus aureus; assay: Antibacterial activity against Staphylococcus aureus ATCC 25923 after 8 days by resazurin microtiter based colorimetric assay; type: functional; conditions: ATCC 25923, 192 h; in short: as §1
[8] = test system: Mycobacteroides abscessus; assay: Antimycobacterial activity against Mycobacterium abscessus ATCC 19977 after 8 days by resazurin microtiter based colorimetric assay; type: functional; conditions: ATCC 19977, 192 h; in short: as §1
[9] = Selectivity index, ratio of TD50 for human THP1 cells to MIC for Mycobacterium tuberculosis H37Rv MC2-6206; type: toxicity; conditions: THP-1 cells, read-out: Selectivity Index; in short: as §2
[10] = Antimycobacterial activity against Mycobacterium bolletii ATCC 14472 after 8 days by resazurin microtiter based colorimetric assay; type: functional; conditions: Mycobacteroides abscessus, ATCC 14472, 192 h; in short: as §1
[11] = test system: Mycobacterium abscessus subsp. massiliense; assay: Inhibition of MmpL3 in Mycobacterium massiliense isolate 1513 assessed as reduction in arabinogalactan after 16 hrs using [1,2-14C]acetate labeled compounds by TLC analysis
In short: (§3)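 Lipids were run on TLC in CHCl3:CH3OH:H2O 20:4:0.5. Cell wall-bound MAMEs were run in n-hexane:ethyl acetate 95:5, developed three times. Phosphorimaging read-out gave TMM/TDM ratios and MAME radioactivity relative to untreated control.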

[12] = Antimycobacterial activity against Mycobacterium massiliense isolate CRM0019 after 8 days by resazurin microtiter based colorimetric assay; type: functional, Mycobacterium abscessus subsp. massiliense; conditions: Mycobacteroides abscessus, isolate CRM0019, 192 h; in short: as §1
[13] = Selectivity index, ratio of TD50 for human THP1 cells to MIC for Mycobacterium massiliense isolate CRM0019; type: toxicity; conditions: THP-1 cells, read-out: Selectivity Index; in short: as §2
[14] = Antimycobacterial activity against Mycobacterium massiliense isolate CIP108297 after 8 days by resazurin microtiter based colorimetric assay; type: functional, Mycobacterium abscessus subsp. massiliense; conditions: Mycobacteroides abscessus, isolate CIP108297, 192 h; in short: as §1
[15] = Selectivity index, ratio of TD50 for human THP1 cells to MIC for Mycobacterium abscessus isolate DCI 21; type: toxicity; conditions: THP-1 cells, read-out: Selectivity Index; in short: as §2
[16] = test system: Mycobacterium abscessus subsp. massiliense; assay: Inhibition of MmpL3 in Mycobacterium massiliense isolate 1513 assessed as reduction in trehalose monomycolate by measuring decrease in mycolic acid transfer to cell envelope after 16 hrs using [1,2-14C]acetate labeled compounds by TLC analysis; in short: as §3
[17] = test system: Mycobacterium xenopi; assay: Antimycobacterial activity against wild type Mycobacterium xenopi isolate 4042 after 8 days by resazurin microtiter based colorimetric assay; type: functional; conditions: isolate 4042, 192 h; in short: as §1
[18] = test system: Mycobacterium tuberculosis; assay: Antimycobacterial activity against Mycobacterium tuberculosis H37Rv MC2-6206 after 8 days by resazurin microtiter based colorimetric assay; type: functional; conditions: H37Rv MC2-6206, 192 h
In short: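 MIC was measured by resazurin microtiter colorimetric assay with visual growth scoring. Medium was 7H9-ADC–0.05% tyloxapol with 0.2% casaminoacids, 48 µg/ml pantothenate and 50 µg/ml L-leucine.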

[19] = test system: Mycobacteroides chelonae; assay: Antimycobacterial activity against Mycobacterium chelonae ATCC 35752 after 8 days by resazurin microtiter based colorimetric assay; type: functional; conditions: ATCC 35752, 192 h; in short: as §1
[20] = test system: Mycobacterium avium; assay: Antimycobacterial activity against Mycobacterium avium isolate 104 after 8 days by resazurin microtiter based colorimetric assay; type: functional; conditions: isolate 104, 192 h
In short: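 M. avium 104 MICs were read by resazurin microtiter colorimetric assay in 96-well plates, with growth scored visually, in Mueller Hinton II medium.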

[21] = test system: Mycobacterium abscessus subsp. massiliense; assay: Inhibition of MmpL3 in Mycobacterium massiliense isolate 1513 assessed as reduction in trehalose dimycolate after 16 hrs using [1,2-14C]acetate labeled compounds by TLC analysis; in short: as §3
[22] = Selectivity index, ratio of TD50 for human THP1 cells to MIC for Mycobacterium bolletii ATCC 14472; type: toxicity; conditions: THP-1 cells, read-out: Selectivity Index; in short: as §2
[23] = test system: Mycobacteroides abscessus; assay: Bactericidal activity against Mycobacterium abscessus after 8 days by resazurin microtiter based colorimetric assay; type: functional
In short: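 MBC90 found by subculturing from the MIC wells onto 7H11 agar. Value is the lowest concentration cutting CFU by 90% versus the inoculum.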

Structure (SMILES) | MIC [1] [mg/L] | MIC [2] [mg/L] | CC50 at 72 h [3] [mg/L] | MIC [4] [mg/L] | selectivity ratio [5] | MIC [6] [mg/L] | MIC [7] [mg/L] | MIC [8] [mg/L] | selectivity ratio [9] | MIC [10] [mg/L] | inhibition [11] | MIC [12] [mg/L] | selectivity ratio [13] | MIC [14] [mg/L] | selectivity ratio [15] | inhibition [16] | MIC [17] [mg/L] | MIC [18] [mg/L] | MIC [19] [mg/L] | inhibition [21] | further results
O=C(NC12CC3CC(CC(C3)C1)C2)c1cc2ccccc2[nH]1 | 8 (≈ 27.2 µM) | 1.56 (≈ 5.3 µM) | > 14.7 | > 160 | > 58 | 0.25 (≈ 0.849 µM) | > 160 | 0.25 (≈ 0.849 µM) | > 73 | 0.25 (≈ 0.849 µM) | Dose-dependent effect | 0.25 (≈ 0.849 µM) | > 58 | 0.5 (≈ 1.7 µM) | > 58 | Dose-dependent effect | 0.5 to 1 (≈ 1.7 to 3.4 µM) | 0.2 (≈ 0.679 µM) | 0.25 (≈ 0.849 µM) | Dose-dependent effect | MIC [20]: 8 mg/L (≈ 27.2 µM); selectivity ratio [22]: > 58
Cc1cc(C)c2cc(C(=O)N[C@@H]3C[C@@H]4C[C@H]([C@H]3C)C4(C)C)[nH]c2c1 | 2 (≈ 6.16 µM) | 1.25 to 2.5 (≈ 3.85 to 7.7 µM) | > 16.2 | > 160 | > 130 | 0.125 (≈ 0.385 µM) | > 160 | 0.125 (≈ 0.385 µM) | > 830 | 0.125 (≈ 0.385 µM) | Dose-dependent effect | 0.125 (≈ 0.385 µM) | > 130 | 0.125 (≈ 0.385 µM) | > 130 | Dose-dependent effect | 0.25 to 1 (≈ 0.77 to 3.08 µM) | 0.0195 (≈ 0.0601 µM) | 0.125 (≈ 0.385 µM) | Dose-dependent effect | MIC [20]: 2 mg/L (≈ 6.16 µM); selectivity ratio [22]: > 130
C[C@@H]1[C@H]2C[C@@H](C[C@H]1NC(=O)c1cc3ccccc3[nH]1)C2(C)C | 8 (≈ 27 µM) | 0.78 (≈ 2.63 µM) | 11.3 (≈ 38.1 µM) | > 160 | > 188 | 0.5 (≈ 1.69 µM) | 40 (≈ 135 µM) | 0.12 (≈ 0.405 µM) | 226 | 0.12 (≈ 0.405 µM) | Dose-dependent effect | 0.06 (≈ 0.202 µM) | 188 | 0.06 (≈ 0.202 µM) | 22.6 | Dose-dependent effect | 0.5 to 1 (≈ 1.69 to 3.37 µM) | 0.05 (≈ 0.169 µM) | < 0.06 | Dose-dependent effect | MBC90 [23]: 0.06 mg/L (≈ 0.202 µM); MIC [20]: 8 mg/L (≈ 27 µM); selectivity ratio [22]: 92
Cc1cc(C)c2cc(C(=O)NC3CCCCCCC3)[nH]c2c1 | 1 (≈ 3.35 µM) | 0.313 to 0.625 (≈ 1.05 to 2.09 µM) | > 14.9 | > 160 | > 236 | 0.0078 (≈ 0.0261 µM) | > 160 | 0.063 (≈ 0.211 µM) | > 764 | 0.0039 (≈ 0.0131 µM) | Dose-dependent effect | 0.0078 (≈ 0.0261 µM) | > 1910 | 0.031 (≈ 0.104 µM) | > 1910 | Dose-dependent effect | 0.25 (≈ 0.838 µM) | 0.0195 (≈ 0.0653 µM) | 0.063 (≈ 0.211 µM) | Dose-dependent effect | MBC90 [23]: 0.015 mg/L (≈ 0.0503 µM); selectivity ratio [22]: > 3820
